22 compounds from ChEMBL document CHEMBL2176930, “Structure-based design of novel inhibitors of the MDM2-p53 interaction” (J Med Chem, 2012) can be followed below.

Calls of active or inactive are those of the source. No cut-off for these calls is given here.

What is called IC50 is the point on the concentration scale where inhibition reaches its midpoint. Broadly, the ED50 is the dose that gives a 50% effect, or the effect in half of the subjects. One may read the clearance as the volume of plasma or blood freed of the substance per unit of time. Broadly, the bioavailability is the share of a dose that reaches the circulation, judged against a reference dose that is usually intravenous. By inhibition is commonly meant how much of the control response was suppressed.

In series [1] the target is T1, Tumour suppressor p53/oncoprotein Mdm2 (Homo sapiens, UniProt Q00987). In kind it is protein assay.
T1 sequence (P04637 whole entry): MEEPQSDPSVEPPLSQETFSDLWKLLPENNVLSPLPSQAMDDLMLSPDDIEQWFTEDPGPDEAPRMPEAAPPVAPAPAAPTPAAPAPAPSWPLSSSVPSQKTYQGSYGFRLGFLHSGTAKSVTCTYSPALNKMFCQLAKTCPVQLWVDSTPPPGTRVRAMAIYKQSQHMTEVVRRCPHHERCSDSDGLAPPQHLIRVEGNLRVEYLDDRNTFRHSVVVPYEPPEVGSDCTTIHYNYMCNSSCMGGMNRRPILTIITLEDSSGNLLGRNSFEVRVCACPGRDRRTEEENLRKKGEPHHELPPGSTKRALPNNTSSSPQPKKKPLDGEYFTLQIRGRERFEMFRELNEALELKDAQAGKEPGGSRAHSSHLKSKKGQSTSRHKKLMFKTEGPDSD
T1 sequence (Q00987 whole entry): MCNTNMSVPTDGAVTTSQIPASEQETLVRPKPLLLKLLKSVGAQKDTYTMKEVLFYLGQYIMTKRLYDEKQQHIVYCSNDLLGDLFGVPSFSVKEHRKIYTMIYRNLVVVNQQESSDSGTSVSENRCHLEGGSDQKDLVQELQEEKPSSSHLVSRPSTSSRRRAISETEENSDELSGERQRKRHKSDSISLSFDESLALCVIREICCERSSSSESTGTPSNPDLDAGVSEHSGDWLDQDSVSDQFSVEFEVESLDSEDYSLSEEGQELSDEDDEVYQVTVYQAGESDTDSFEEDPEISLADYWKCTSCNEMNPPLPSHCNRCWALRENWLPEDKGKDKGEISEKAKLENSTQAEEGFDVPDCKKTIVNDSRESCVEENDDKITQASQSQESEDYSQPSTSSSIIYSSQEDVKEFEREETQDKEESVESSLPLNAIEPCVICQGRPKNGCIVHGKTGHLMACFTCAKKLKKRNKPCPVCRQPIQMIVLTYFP
The target of series [2] is T1, Tumour suppressor p53/oncoprotein Mdm2. The series is classed as protein assay. This is another data set of the same source.
For series [3], the system named is SJSA-1. The series can be described thus: animal or person. Particulars: Mus musculus, SJSA-1, po, 336 h.
A short description of series [4]: Intrinsic clearance in human hepatocytes assessed per million cells. In kind it is ADME, cell-based, Hepatocyte. Particulars: read-out: CLH.
A short description of series [5]: Volume of distribution at steady state in mouse. The settings on record: in vivo, read-out: Vdss. In kind it is ADME, organism-based.
A further series deals with HCT-116. The series can be described thus: Induction of p21 mRNA expression in p53 deficient human HCT116 cells after 7 hrs by RT-PCR analysis. In kind it is functional, cell-based. A digest of the protocol: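 HCT116 p53−/− cells exposed to compound for 7 h. Total RNA extracted and p21 mRNA quantified by quantitative RT-PCR.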
Series [6] is described as follows: Plasma clearance in rat. In kind it is ADME, organism-based.
Series [7] has as its system Mus musculus. The series can be described thus: Activity at p53 in human SJSA1 cells xenografted po dosed mouse assessed as induction of p21 mRNA expression administered once measured after 6 hrs by RT-PCR analysis. The settings on record: SJSA-1. (In xenograft studies the graft and the host belong to different species.)
Series [8] deals with SJSA-1. The series can be described thus: animal or person. The settings on record: Mus musculus, SJSA-1, po, 336 h, read-out: TGI.
Series [9] can be described thus: Volume of distribution at steady state in rat. The series is classed as ADME, organism-based. Particulars: in vivo, read-out: Vdss.
A further series addresses T2, PXR (NR1I2) (Homo sapiens, UniProt O75469).
T2 sequence (O75469 whole entry): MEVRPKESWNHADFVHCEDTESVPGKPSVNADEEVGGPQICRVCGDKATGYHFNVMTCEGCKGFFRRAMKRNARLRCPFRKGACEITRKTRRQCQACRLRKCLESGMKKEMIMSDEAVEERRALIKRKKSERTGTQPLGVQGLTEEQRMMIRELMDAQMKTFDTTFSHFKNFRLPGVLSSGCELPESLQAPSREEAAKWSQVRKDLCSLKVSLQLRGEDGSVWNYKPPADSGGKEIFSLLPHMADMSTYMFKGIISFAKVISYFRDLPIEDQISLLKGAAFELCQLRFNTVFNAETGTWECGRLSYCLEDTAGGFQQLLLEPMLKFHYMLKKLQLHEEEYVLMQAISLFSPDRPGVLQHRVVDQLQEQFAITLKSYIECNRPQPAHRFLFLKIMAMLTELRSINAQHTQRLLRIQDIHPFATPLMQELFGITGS
Put plainly: Activation of human PXR at 2 uM relative to control. Particulars: read-out: Activity.

Series [10] relates to SJSA-1. The series can be described thus: Antitumor activity against human SJSA1 cells xenografted in po dosed athymic nude mouse assessed as tumor growth inhibition administered qd after 14 days.
The nature of series [11]: Oral bioavailability in mouse. In kind it is ADME, organism-based. Particulars: in vivo.
Series [12] addresses T3, CYP3A4 (Homo sapiens, UniProt P08684). The series can be described thus: Inhibition of human CYP3A4 at 3 uM. In kind it is ADME.
In series [13] the target is T3, CYP3A4. Put plainly: Time dependent inhibition of human CYP3A4 assessed as residual activity at 10 uM after 15 mins relative to control. The series is classed as ADME. The settings on record: read-out: Activity.
Series [14] in a line: Plasma clearance in mouse. In kind it is ADME, organism-based.
Series [15] in a line: Oral bioavailability in rat. The series is classed as ADME, organism-based. The settings on record: in vivo.
The subject of series [16] is SJSA-1. Put plainly: cells. The settings on record: Homo sapiens, SJSA-1, 72 h.
Series [17] relates to Mus musculus. Put plainly: Activity at p53 in human SJSA1 cells xenografted po dosed mouse assessed as induction of p21 mRNA expression administered qd for 4 days by RT-PCR analysis relative to control. In kind it is functional, organism-based. Particulars: SJSA-1. A digest of the protocol:
(§1)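 Female athymic nude mice carrying subcutaneous SJSA-1 tumours (5 × 10^6 cells implanted; dosing at ∼175 mm3). Oral dosing q.d. for 4 days. Tumours were snap-frozen and p21 mRNA measured by quantitative RT-PCR. Reported as mean fold induction over vehicle tumours, with SEM.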

The subject of series [18] is Mus musculus. Put plainly: Activity at p53 in human SJSA1 cells xenografted mouse assessed as induction of p21 mRNA expression at 150 mg/kg, qd for 4 days by RT-PCR analysis. The series is classed as functional, organism-based. On the set-up: dose 150 mg/kg. Particulars: SJSA-1. A digest of the protocol:
as §1

Series [19] in a line: Volume of distribution in cynomolgus monkey. The series is classed as ADME, organism-based, Macaca fascicularis. The settings on record: in vivo.
The subject of series [20] is SJSA-1. The series can be described thus: Antitumor activity against human SJSA1 cells xenografted in athymic nude mouse assessed as tumor growth regression at 150 mg/kg, po qd for 14 days. The series is classed as functional, organism-based. On the set-up: dose 150 mg/kg.
For series [21], the system named is SJSA-1. The series can be described thus: Antitumor activity against human SJSA1 cells xenografted in po dosed mouse assessed as tumor growth inhibition administered bid measured twice per weak. In kind it is functional, organism-based. A digest of the protocol: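 Female athymic nude mice implanted subcutaneously with 5 × 10^6 SJSA-1 cells. Vehicle or compound at 25, 50, 75 or 100 mg/kg b.i.d. by oral gavage, starting on day 10 at ∼200 mm3 tumours (n = 10/group). Tumour size and body weight measured twice weekly; mean tumour volume ± SEM.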

T3 sequence (P08684 whole entry): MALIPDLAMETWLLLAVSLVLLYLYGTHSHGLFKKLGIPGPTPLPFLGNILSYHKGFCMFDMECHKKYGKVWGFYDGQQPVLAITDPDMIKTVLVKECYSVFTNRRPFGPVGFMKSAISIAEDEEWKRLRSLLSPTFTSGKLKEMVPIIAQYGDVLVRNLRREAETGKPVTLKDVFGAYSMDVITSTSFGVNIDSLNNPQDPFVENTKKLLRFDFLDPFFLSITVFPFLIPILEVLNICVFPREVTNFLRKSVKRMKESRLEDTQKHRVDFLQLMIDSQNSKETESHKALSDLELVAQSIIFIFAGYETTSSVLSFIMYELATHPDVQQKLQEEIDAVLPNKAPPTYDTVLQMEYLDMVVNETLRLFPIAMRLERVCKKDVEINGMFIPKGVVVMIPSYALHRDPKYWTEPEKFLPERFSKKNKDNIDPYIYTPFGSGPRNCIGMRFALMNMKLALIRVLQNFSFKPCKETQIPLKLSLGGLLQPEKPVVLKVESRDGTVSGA

For `CCC[C@@H](C(=O)OCC)N1C(=O)CC[C@H](c2cccc(Cl)c2)[C@H]1c1ccc(Cl)cc1` (racemic), the 50% inhibitory concentration (IC50) in series [1] was over 30 µM; in series [2] it was 1.4 µM.
On to `CC[C@@H](C(=O)OC(C)(C)C)N1C(=O)[C@@](C)(CC(=O)O)C[C@H](c2cccc(Cl)c2)[C@H]1c1ccc(Cl)cc1`, for which, in the series with SJSA-1 [3], the ED50 was 118 mg/kg. For the same compound, the hepatocyte CLint in [4] was 26 µL/min/1e6 cells. The results for the Vd in [5] and in series [9] were 1.3 L/kg and 1.5 L/kg, respectively. The Activity entry in the series with HCT-116 was “inactive”. For the same compound, the clearance in series [6] was 45 mL/min/kg; in series [14], 25 mL/min/kg. For the same compound, the Activity result with Mus musculus [7] is “Dose-dependent effect”. In the series with SJSA-1 [8], the inhibition in vivo at 200 mg/kg was 91%. At PXR (NR1I2), the activity at 2 µM was 27%. The TGI entry with SJSA-1 [10] is “Dose-dependent effect”. Moreover, the bioavailability in series [11] was 36%; in series [15], 77%. Besides, the inhibition at 3 µM at CYP3A4 [12] is 40%. Also, the activity at 0.25 h, 10 µM at CYP3A4 [13] stood at 77%.
Turning to `C=CC[C@H]1C[C@H](c2cccc(Cl)c2)[C@@H](c2ccc(Cl)cc2)N(CC2CC2)C1=O`, the IC50 in series [1] is over 30 µM; in series [2] it was 6.5 µM.
For `CC[C@@H](C(=O)OC(C)(C)C)N1C(=O)[C@@H](Cc2nnn[nH]2)C[C@H](c2cccc(Cl)c2)[C@H]1c1ccc(Cl)cc1`, the IC50 came out at 0.0203 µM in series [1], 0.312 µM in the series on SJSA-1 [16] and 0.0018 µM in [2].
Regarding `CCOC(=O)[C@H](C)N1C(=O)CC[C@H](c2cccc(Cl)c2)[C@H]1c1ccc(Cl)cc1` (racemic), the IC50 in [1] was over 30 µM; in [2] it was 1.7 µM.
On to `O=C(O)CC[C@H]1C[C@H](c2cccc(Cl)c2)[C@@H](c2ccc(Cl)cc2)N(CC2CC2)C1=O`, for which the half-inhibitory concentration (IC50) was 6.63 µM in [1] and 0.57 µM in [2].
For `CCCCN1C(=O)CC[C@H](c2cccc(Cl)c2)[C@H]1c1ccc(Cl)cc1` (racemic) the same measures were over 30 µM and 2.7 µM.
For `O=C(O)CC[C@@H]1C[C@H](c2cccc(Cl)c2)[C@@H](c2ccc(Cl)cc2)N(CC2CC2)C1=O` the same measures were 6.64 µM and 0.34 µM.
For `CCOC(=O)[C@H](CC)N1C(=O)CC[C@H](c2cccc(Cl)c2)[C@H]1c1ccc(Cl)cc1` (racemic) the same measures were 18.7 µM and 0.94 µM.
Regarding `CC(C)CN1C(=O)CC[C@H](c2cccc(Cl)c2)[C@H]1c1ccc(Cl)cc1` (racemic), the figures for the IC50 in [1] and in series [2] were over 30 µM and 2.3 µM, respectively.
The like results for `CCOC(=O)[C@@H](CC)N1C(=O)CC[C@H](c2cccc(Cl)c2)[C@H]1c1ccc(Cl)cc1` (racemic) were, in that order, over 30 µM and 3.5 µM.
Consider `O=C1CC[C@H](c2cccc(Cl)c2)[C@@H](c2ccc(Cl)cc2)N1Cc1ccccc1` (racemic), for which the IC50 in [1] is over 30 µM; in series [2] it was 5.4 µM.
Regarding `CC[C@@H](C(=O)OC(C)(C)C)N1C(=O)[C@@](C)(Cc2nnn[nH]2)C[C@H](c2cccc(Cl)c2)[C@H]1c1ccc(Cl)cc1`, the IC50 in series [1] was 0.009 µM; in the series with SJSA-1 [16], 0.17 µM; in [2] it was 0.0009 µM. In addition, the activity at 2 µM at PXR (NR1I2) was 65%. For the same compound, 3 µM produced 80% inhibition against CYP3A4 [12]. Further, on CYP3A4 [13], the activity at 0.25 h, 10 µM turned out to be 30%.
In turn, `CCC(CC)N1C(=O)[C@@](C)(CC(=O)O)C[C@H](c2cccc(Cl)c2)[C@H]1c1ccc(Cl)cc1` displayed an IC50 with SJSA-1 [16] of 0.54 µM.
Turning to `CCCN1C(=O)CC[C@H](c2cccc(Cl)c2)[C@H]1c1ccc(Cl)cc1` (racemic), the IC50 is over 30 µM in [1] and 1.9 µM in series [2].
As for `O=C1CC[C@H](c2cccc(Cl)c2)[C@@H](c2ccc(Cl)cc2)N1` (racemic), the figures for the IC50 in [1] and in series [2] were over 30 µM and 10 µM, respectively.
For `N#CC[C@H]1C[C@H](c2cccc(Cl)c2)[C@@H](c2ccc(Cl)cc2)N(CC2CC2)C1=O`, the IC50 in [1] is over 30 µM; in series [2] it was 2.34 µM.
Consider `O=C1CC[C@H](c2cccc(Cl)c2)[C@@H](c2ccc(Cl)cc2)N1CC1CC1` (racemic), for which, in series [2], the IC50 is 1.5 µM.
With `O=C1CC[C@@H](c2cccc(Cl)c2)[C@H](c2ccc(Cl)cc2)N1CC1CC1`, the IC50 in series [1] and in [2] was over 30 µM throughout.
In the case of `O=C1CC[C@H](c2cccc(Cl)c2)[C@@H](c2ccc(Cl)cc2)N1CC1CC1`, the results for the IC50 in series [1] and in [2] were over 30 µM and 0.82 µM, respectively.
In the series on SJSA-1 [3], `CC[C@@H]([C@H](C)O)N1C(=O)[C@@](C)(CC(=O)O)C[C@H](c2cccc(Cl)c2)[C@H]1c1ccc(Cl)cc1` came in with an ED50 of 78 mg/kg. Further, the Vd in series [5] came to 5.2 L/kg; in [9] it was 12 L/kg; in [19] it was 6.2 L/kg. For the same compound, the Activity entry in the series with Mus musculus [17], with Mus musculus [18] and with SJSA-1 [21] was “Dose-dependent effect” throughout. Besides, the Activity entry in the series on SJSA-1 [20] is “Active”.
Turning to `COC(=O)CN1C(=O)CC[C@H](c2cccc(Cl)c2)[C@H]1c1ccc(Cl)cc1` (racemic), the IC50 in series [1] is over 30 µM; in series [2], 5.5 µM.
